# Screening results (PubChem)
# Apaf-1 inh – human Apaf-1 inhibition; inhibition, % at 20 µM; AID 489030; reconstituted apoptosome caspase-3 activity, DEVD-Rh110 fluorescence; O14727; 330,000 tested, 0.71% active; active = inhibition of at least 40% at 20 µM;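 also: plate controls were DMSO wells for no effect and DEVD-CHO caspase inhibitor wells for full effect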
#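 Material: biochemical Apaf-1 apoptosome reconstitution. Medium: Hepes buffer, pH 7.5. Also added: cytochrome c activation, bis-DEVD rhodamine 110 substrate. Timing: 30 min compound preincubation, 50 min activation, room temperature. Measured by: rhodamine 110 fluorescence at Ex 480/Em 540 nm.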
# Rin1 Abl inh – human Rin1-Abl interaction inhibition. P00519+Q13671. TR-FRET Rin1/Abl binding, biochemical. inhibition, % at 7.35 µM. 360,000 tested, 0.4% active; in the data active = inhibition above about 5%, passing the limit was not always enough
# PAD4 inh – PAD4 (human) enzyme inhibition | Q9UM07 | recombinant PAD4, RCA probe fluorescence polarization | inhibition, % at 6.36 µM | 330,000 tested, 0.41% active | AID 485272;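 active = percent inhibition above a cutoff equal to the mean of all tested compounds plus 3 SD, cut at about 15% in these data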;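 also: 0% = PAD4 with RCA probe and DMSO and 100% = probe without PAD4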
# SUMO HTRF inh – SUMOylation inhibition. HTRF SUMOylation assay, SAE1/SAE2 + UBC9, in vitro. P63279. 290,000 tested, 0.36% active. AID 2006. inhibition, % at 35 µM; in the data active = inhibition above about 50%, passing the limit was not always enough
# Target sequence (P63279 whole entry, looked up): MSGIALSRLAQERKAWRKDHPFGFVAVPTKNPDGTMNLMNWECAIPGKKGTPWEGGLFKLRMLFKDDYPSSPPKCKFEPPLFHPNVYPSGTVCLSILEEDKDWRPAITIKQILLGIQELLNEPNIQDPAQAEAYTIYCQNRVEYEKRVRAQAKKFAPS
# UBC13 inh – human UBC13 polyubiquitination inhibition | UBC13 polyubiquitin chain formation, TR-FRET | inhibition, % at 20 µM | 330,000 tested, 0.47% active; in the data active = inhibition above about 45%, passing the limit was not always enough
# Target sequence (P61088 whole entry, looked up): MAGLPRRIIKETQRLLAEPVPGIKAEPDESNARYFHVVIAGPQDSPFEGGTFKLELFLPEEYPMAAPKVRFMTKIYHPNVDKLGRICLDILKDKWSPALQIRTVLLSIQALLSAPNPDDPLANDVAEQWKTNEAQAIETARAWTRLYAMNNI
# GSTO1 counter – blocks human GSTO1 in RBBP9 counter-screen | P78417 | recombinant GSTO1, activity-based probe fluorescence polarization | inhibition, % at 5.96 µM | 300,000 tested, 1.1% active | AID 1974;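 active = inhibition above the campaign mean inhibition plus 3 SD, cut at about 35% in these data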;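 also: 0% = GSTO1-1 with DMSO and 100% = wells lacking GSTO1-1 enzyme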
# Rin1 Abl conf – Rin1-Abl interaction inhibition confirmation. shares compounds with Rin1 Abl inh. TR-FRET Rin1-Abl binding, purified proteins. inhibition, % at 7.35 µM. 1,300 tested, 49% active
# GFP quencher – counter-screen for Rin1-Abl inhibitors: GFP fluorescence quenchers; AID 602125; shares compounds with Rin1 Abl inh; inhibitors/quenchers counterscreen; inhibition, % at 6.75 µM; 1,300 tested, 8.5% active;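 also: ABL1-eGFP fusion protein alone without its partner RIN1-SBP; 0% = protein with vehicle and 100% = wells lacking protein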
# GFP quench DR – GFP fluorescence interference dose response; shares compounds with Rin1 Abl inh; GFP fluorescence interference/quenching counterscreen; IC50, µM; 230 tested, under 10 active; AID 602182; call rule not given here;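 also: ABL1-eGFP fusion protein alone without its RIN1 binding partner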
# Numbers without * were called inactive; / = no result given. Hits are enriched below; roughly 2.2% of the tested compounds scored in any of these assays. Rule as the data show it, unless noted: active = inhibition above about 6.5%; inactive = the rest.
SMILES,Apaf-1 inh,Rin1 Abl inh,PAD4 inh,SUMO HTRF inh,UBC13 inh,GSTO1 counter,Rin1 Abl conf,GFP quencher,others
CC1(Cc2ccc(OC(F)(F)F)cc2)C(=O)Nc2ccc(OC(F)(F)F)cc21 (configuration not stated),/,7.4*,/,/,/,/,-2,-1,
CN=c1scc(-c2cccs2)n1/N=C/c1ccc(O)c(O)c1O,16,8.8*,-7,27,-19,-9,9.7*,13*,
CCn1c(SCC(=O)N2CCC(C)CC2)nc2c([nH]c3ccccc32)c1=O,/,-1,/,/,/,/,/,/,
CC(C)(C)c1ccc(C(=O)CC(=O)c2cc(Cl)ccc2O)cc1,-9,-4,-2,15,-5,26,/,/,
C[C@@H](O)CC(=O)O,-4,-1,-6,/,16,5,/,/,
O=c1ccc2ccccc2c2ccccc12,/,5,/,/,/,/,/,/,
CC(C)(C)c1ccc(-c2n[nH]c(=S)n2CCCN2CCOCC2)cc1,-8,8.7*,-2,12,4,-7,7.6*,0,
CN(Cc1ccc(F)cc1)C(=O)c1ccc(NS(=O)(=O)c2ccccc2)cc1,8,9.5*,1,/,3,1,1,0,
CN(CC(=O)Nc1cc(S(=O)(=O)N2CCOCC2)ccc1Cl)C1CCS(=O)(=O)C1 (configuration not stated),7,9.4*,-5,11,-5,9,1,-1,
CCOc1ccc(NC(=O)CC2Nc3ccccc3NC2=O)cc1 (configuration not stated),-4,0,-1,24,5,-5,/,/,
COc1cccc(N2C(=O)CC(N3CCN(S(=O)(=O)c4ccccc4[N+](=O)[O-])CC3)C2=O)c1 (configuration not stated),/,1,/,/,/,/,/,/,
COc1ccccc1CNc1nc(NCCNC(C)=O)c2sccc2n1,/,19*,/,/,/,/,15*,0,
Cc1cccc(C)c1NC(=O)c1csc([C@@H]2O[C@H](CO)[C@H](O)[C@H](O)[C@H]2O)n1,/,0,/,/,/,/,/,/,
COC(=O)Nc1nc(-c2ccc(F)cc2)c(C)s1,11,5.2*,0,-8,-10,-9,-2,0,
O=C(COC(=O)CNC(=O)c1ccco1)NCCN1C(=O)CSC1=O,-1,5.0*,-1,-7,-2,-4,-2,-1,
CCOC(CCn1c(SCC(=O)Nc2cc(C)on2)nc2ccccc2c1=O)OCC,-11,9.4*,-3,3,2,-1,-2,1,
CCN(C(=S)NCc1ccccc1)c1cccc2ccccc12,9,-6,-2,-4,20,2,/,/,
COC(=O)c1ccc(COC(=O)C2CCN(S(=O)(=O)c3ccc(C)c(C)c3)CC2)o1,15,16*,2,/,-3,7,31*,-2,GFP quench DR=>68
CCn1c2ccc(F)cc2c2nc3ccccc3nc21,12,-1,-6,11,34,0,/,/,
